Bioassay records (PubChem)
CSC inhib: cancer stem cell inhibition; 300,000 tested, 1.1% active; cancer stem cell-like cells viability, luminescence; inhibition, % at 7.5 µM; in the data active means inhibition above about 75%; tested in HMLE shEcad cells
UPR XBP1 act: adaptive UPR (XBP1) activation | activation, % at 20 µM | 330,000 tested, 0.33% active | AID 463104 | CHO-XBP1 luciferase reporter, IRE1-XBP1 UPR activation, luminescence; percent of tunicamycin response, DMSO as zero;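 active means versus positive control, 20 µM dose yields 30% or more activation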
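Assay system: CHO-XBP1 luciferase reporter cells; Schedule: 6 h treatment, 37 °C; Detection: glow luminescence from Steady-Glo reagent; Benchmarks: high control tunicamycin 10 µg/mL final, low control DMSO vehicle only.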
UPR CHOP act: apoptotic UPR (CHOP) activation; CHO-CHOP luciferase reporter, luminescence; percent of tunicamycin response over DMSO baseline; activation, % at 10 µM; 330,000 tested, 0.34% active; AID 449763;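 active means at 10 µM dose, activation of 40% or more, normalized to positive control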
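Dosing – one dose, 10 µM in 0.5% DMSO · System – CHO-CHOP cells, stable luciferase reporter of PERK-eIF2a-CHOP signalling · Input – 500 cells/well · Control set – tunicamycin 10 µg/mL final as positive, DMSO-only wells as negative · Timing – 6 h compound treatment, 37 °C · Measure – % activation vs tunicamycin · Technique – luminescence read with Steady-Glo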
Beta cell apopt: blocks beta cell apoptosis | 300,000 tested, 0.8% active | protection from apoptosis, % (concentration not given with the values) | INS-1E cytokine-induced death, ATP luminescence, 48 h; percent of positive-control rescue, neutral wells zero;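 active means Every replicate reaches about 75%, or at least half do and their mean reaches it too, limit read from the data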;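 further: higher means more ATP so stronger rescue from cytokine killing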
Mdm2-MdmX inh: inhibitors of human Mdm2/MdmX interaction | AID 485346 | inhibition, % at 8 µM | SaOS-2 split-luciferase Mdm2/MdmX complementation, luminescence | O15151+Q00987 | 330,000 tested, 3% active;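 active means inhibition of at least 50% at 8 µM in the primary screen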
Target sequence (O15151 whole entry, looked up): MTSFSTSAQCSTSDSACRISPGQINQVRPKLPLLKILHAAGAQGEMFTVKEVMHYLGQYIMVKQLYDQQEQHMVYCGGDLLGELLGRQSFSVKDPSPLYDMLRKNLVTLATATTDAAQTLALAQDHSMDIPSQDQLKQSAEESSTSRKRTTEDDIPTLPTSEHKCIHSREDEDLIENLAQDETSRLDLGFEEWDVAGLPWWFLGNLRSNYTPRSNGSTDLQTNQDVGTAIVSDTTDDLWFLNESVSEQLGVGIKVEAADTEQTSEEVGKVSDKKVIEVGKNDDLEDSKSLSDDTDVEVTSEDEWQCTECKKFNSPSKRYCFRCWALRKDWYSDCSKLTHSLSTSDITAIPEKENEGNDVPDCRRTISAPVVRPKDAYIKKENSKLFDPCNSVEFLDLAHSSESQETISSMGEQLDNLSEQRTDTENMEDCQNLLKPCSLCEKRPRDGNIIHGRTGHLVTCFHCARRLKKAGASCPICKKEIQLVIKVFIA
Target sequence (Q00987 whole entry, looked up): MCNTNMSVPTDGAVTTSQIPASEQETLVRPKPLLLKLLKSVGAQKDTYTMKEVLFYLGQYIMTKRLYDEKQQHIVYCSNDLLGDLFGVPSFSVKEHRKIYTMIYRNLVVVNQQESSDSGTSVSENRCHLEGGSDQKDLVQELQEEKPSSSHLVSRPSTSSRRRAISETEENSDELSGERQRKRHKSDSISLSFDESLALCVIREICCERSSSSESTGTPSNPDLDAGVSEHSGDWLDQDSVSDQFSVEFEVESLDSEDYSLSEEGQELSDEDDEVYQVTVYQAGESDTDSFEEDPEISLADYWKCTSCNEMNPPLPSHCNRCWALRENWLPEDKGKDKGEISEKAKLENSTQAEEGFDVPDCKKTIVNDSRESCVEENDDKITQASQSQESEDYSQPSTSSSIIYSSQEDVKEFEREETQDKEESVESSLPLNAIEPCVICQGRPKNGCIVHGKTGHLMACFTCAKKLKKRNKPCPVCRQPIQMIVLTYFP
SKKanGAS inh: blocks kanamycin growth of S. pyogenes SKKanGAS strain | inhibition, % at 7.5 µM | 300,000 tested, 1.3% active | AID 1662 | BacTiter-Glo, 6 h;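 active means mean replicate score, as percent of positive control median, at least 50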;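 further: strain carries kanamycin resistance gene driven by streptokinase promoter and grows in 40 µg/ml kanamycin; loss of luminescence reflects streptokinase promoter inhibition or plain growth inhibition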
XBP1 UPR conf: confirmation of adaptive unfolded protein response (XBP1) activators | activation, % at 20 µM | CHO-XBP1 IRE1-XBP1 luciferase reporter, luminescence | AID 485299 | shares compounds with UPR XBP1 act | 1,000 tested, 63% active;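 active means reporter signal at least 30% of the positive control's activation in two or more of four replicate wells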
Numbers stand for hits; – = inactive; · = no result given. A selection: hits, their analogues and other compounds. The true share with any hit is near 4.8%.

SMILES | CSC inhib | UPR XBP1 act | UPR CHOP act | Beta cell apopt | Mdm2-MdmX inh | SKKanGAS inh | XBP1 UPR conf
CCn1c(/C=C/c2c(C)[nH]c3ccccc23)nc2ccccc2c1=O | – | 216 | – | – | – | – | 81
N#Cc1ccc(-c2ccc(F)cc2)nc1Oc1ccc(Cl)c(Cl)c1 | – | 38 | – | – | – | – | –
Cc1c(C(C)C)c(=O)n(-c2ccc(S(=O)(=O)NC3CCCCC3)cc2)n1C | – | – | – | – | – | – | ·
CCc1cc2c(=O)[nH]c(N3CCCC3)nc2s1 | – | – | – | – | – | – | ·
Cc1noc(C)c1C(=O)OCC(=O)Nc1ccccc1SCC#N | – | – | – | – | – | · | ·
CC(=O)Nc1cccc(NC(=O)Cc2nc(-c3ccccc3)sc2-c2ccc(C)cc2)c1 | – | – | – | – | – | – | ·
Cc1ccc(-c2ccnc(-c3ccc(O)cc3)n2)cc1 | – | 34 | – | – | – | – | 36
COc1cc(/C=N/NC(=O)NC23CC4CC(CC(C4)C2)C3)ccc1O | – | 44 | – | – | – | – | –
COc1ccc(S(=O)(=O)NCC2CCCN(C(=O)CCC(F)(F)F)C2)cc1 (stereo not drawn) | – | – | – | · | – | – | ·
COc1ccccc1CC(=O)Nc1ccc(S(=O)(=O)N(C)C2CCN(C)CC2)cc1 | · | – | – | – | – | · | ·
CCCCCOCC(O)CCC(=O)NN (stereo not drawn) | – | 34 | – | – | – | – | –
C=CCn1c(O)c(N=NC(=O)OCC)c2ccccc21 | – | – | – | – | – | – | ·
COc1cc2[nH]c(=O)n(CCC(=O)N3CCc4ccccc4C3)c(=O)c2cc1OC | – | – | – | – | – | – | ·
COc1ccccc1CNC(=O)C(=O)NCCC1CCCCN1S(=O)(=O)c1ccccc1 (stereo not drawn) | – | – | – | · | – | – | ·
CCCNC(=O)c1c(N)n(-c2ccc3c(c2)OCO3)c2nc3ccccc3nc12 | – | 44 | – | – | – | – | 29
CCn1cc(C(=O)OCC(=O)Nc2cccc(S(=O)(=O)N3CCOCC3)c2)c(=O)c2ccc(C)nc21 | – | 44 | – | – | – | – | –
COc1ccc(-c2cc(-c3ccc(OC)cc3)nc(-c3ccc4c(c3)NC(=O)CO4)c2)cc1 | – | 38 | – | – | – | – | –
N#CCC(=O)N/N=C/c1c(-c2ccccc2)n(-c2ccccc2)c2ccccc12 | · | – | – | – | – | – | ·
CN(CCCNC(=O)COc1cc(=O)n(C)c2ccccc12)Cc1ccccc1 | – | – | – | – | – | – | ·
C[C@@H]1CCC(=O)N(CC[C@H](Oc2ccccc2)c2ccccc2)CC1 | – | – | – | – | – | – | ·
Cc1ccc(Cn2c(C(C)Nc3nc(-c4ccc(F)cc4)cs3)nc3cc(Cl)c(Cl)cc32)cc1 (stereo not drawn) | – | 35 | – | – | – | – | 30
O=C(c1ccccc1F)N1CCN(c2ccc([N+](=O)[O-])c(NCc3cccnc3)c2)CC1 | – | – | – | – | – | – | ·
CCOC(=O)c1c(C)[nH]c(C(=O)COc2ccc3ccc(=O)oc3c2)c1C | – | 41 | – | – | – | · | –
CCCCC(=O)NC(c1ccc([N+](=O)[O-])cc1)c1c(O)ccc2ccccc12 (stereo not drawn) | – | – | – | – | – | – | ·
N#CCCn1cc(/C=N/O)c(-c2ccc(Cl)cc2)n1 | – | 109 | – | – | – | – | –
SMILES | CSC inhib | UPR XBP1 act | UPR CHOP act | Beta cell apopt | Mdm2-MdmX inh | SKKanGAS inh | XBP1 UPR conf
Cc1ccc(NC(=O)Cn2c(/C=C/c3ccccc3)nc3ccccc32)cc1C | – | 51 | – | – | – | – | 35
O=C(/C=C/c1ccccc1)NC(=S)Nc1ccc(N2CCOCC2)cc1 | – | – | – | – | – | – | ·
CCN(CC)c1ccc2c(C)c(Cl)c(=O)oc2c1 | – | – | – | – | – | – | ·
c1ccc(SSc2ccccc2)cc1 | – | 49 | – | – | – | – | –
O=C(Oc1ccccc1/C=C\C(=O)c1cc2ccccc2o1)c1cccc(F)c1 | – | 39 | – | – | – | – | 60
Cc1ccc(Sc2ncnc3onc(C)c23)cc1 | – | – | – | – | – | – | ·
CCn1c(O)c(C(C#N)=C2N=c3ccccc3=N2)c2ccccc21 | – | 34 | – | – | – | – | –
CN(C)S(=O)(=O)c1ccc(N2CCCC2)c(C(=O)Nc2nccs2)c1 | – | 60 | – | – | – | · | 69
Cn1c(=O)c2c(nc(N3CCCCC3)n2C)n(C)c1=O | – | 52 | – | – | – | – | –
COc1cc(NC(=O)C(C)C)ccc1NC(=O)c1cc2ccccc2o1 | – | – | – | – | – | – | ·
CCc1c(C)sc(NC(=O)c2cc(-c3ccc(OC)c(OC)c3)on2)c1C#N | – | – | – | – | – | – | ·
COc1ccc(Nc2ncnc3sc(C)cc23)c(OC)c1 | – | 30 | – | – | – | – | –
CCCCCCOc1ccc(/C=c2\s/c(=C(/C#N)C(=O)NCc3ccco3)n(-c3ccccc3)c2=O)cc1 | – | 45 | – | – | – | – | –
O=C(CN1CCCCC1)Nc1c2c(nc3ccccc13)N(c1ccccc1)CC2 | – | 56 | – | – | – | – | –
COc1cccc(/C=N/NC(=O)CSc2cccc3cccnc23)c1 | – | 32 | – | – | – | – | –
c1ccc(Nc2nnc(-c3cccnc3)s2)cc1 | · | – | – | · | – | – | ·
CCC(C)Sc1ccc([C@H]2N[C@@](Cc3ccccc3)(C(=O)OC)[C@H]3C(=O)N(CC)C(=O)[C@@H]23)cc1 (stereo partly drawn) | – | – | – | · | – | – | ·
O=C(Nc1ccc(-c2nc3ncccc3o2)cc1)c1ccc(Br)o1 | – | 62 | – | – | – | – | –
COc1cccc(C(C(=O)NC2CCCCC2)N(C(=O)c2csnn2)C2CC2)c1 (stereo not drawn) | – | – | – | – | – | – | ·
COc1ccc(OCC(=O)Sc2ccc(C)cc2)cc1 | – | 35 | – | · | – | – | –
O=C1C2C3C=CC(CC3)C2C(=O)N1/N=C/c1ccc(O)c(O)c1 (stereo not drawn) | – | 45 | – | – | – | – | –
CNC(=O)C1CC(=O)N(CCc2ccc(OC)c(OC)c2)C(=Nc2ccc(F)cc2)S1 (stereo not drawn) | – | – | – | – | – | – | ·
COc1ccc(CCNC(=O)c2nn(C)c3c2CS(=O)(=O)c2ccccc2-3)c(OC)c1 | – | – | – | – | – | – | ·
COc1ccc(C(NC(=O)C(C)C)c2c(O)ccc3ccccc23)cc1 (stereo not drawn) | – | – | – | – | – | – | ·
CCOC(=O)c1ccc(-c2ccc3c(=O)c4ccccc4n(C)c3c2)cc1F | – | 100 | – | – | – | 65 | –
COc1ccc(OC)c(NC(=O)c2cc3oc4ccccc4c3cc2O)c1 | – | 37 | – | – | – | – | –
